32 compounds from PubChem BioAssay AID504789 (Broad Institute, 2011) can be followed below.

Results filed as inconclusive are left out. Calls of active or inactive are those of the source.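 Rule for the calls: active = compound whose fitted half-maximal dose lies within ten times its top tested dose in every test run, killing cells; inconclusive = test runs disagree, or a run gives an unclear call; inactive = every test run inactive.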

Test system in the first experiment: not listed separately
Put plainly: cytotoxicity in control HMLE_sh_eGFP cells, dose response, counter-screen for breast cancer stem cell project, cell-based, luminescence, dry powder, set 7 (AID 504789). To be noted: HMLE_sh_eGFP viability, CellTiter-Glo luminescence, 72 h; at 19.5 µM (top of the series). An outline of the steps: (§1)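 Test system: HMLE_sh_eGFP control cells; buffer or medium: medium without serum; schedule: compound exposure approximately 70–74 h at 37 °C; technique: CellTiter-Glo ATP luminescence; control set: DMSO neutral control and 160 µM puromycin positive control, every plate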
(Counterscreens check selectivity or assay interference.)
In the case of `O=C(COc1ccc(Cl)cc1Cl)N/N=C/c1ccccc1`, the activity change, negative = cytotoxicity is 11.1% (inactive).

Consider `N#Cc1ccccc1/C=C/C(=O)NC1=NCCS1`, for which the activity change, negative = cytotoxicity is 5.88% (inactive).

Take `N#Cc1cccc(/C=C/C(=O)NC2=NCCS2)c1`: the activity change, negative = cytotoxicity was -7.41% (inactive).

`O=C(c1ccc(COc2ccccc2)o1)N1CC(F)(F)C1`: the activity change, negative = cytotoxicity is 13.3% (inactive).

With `COc1cc(OC(C)C)ccc1/C=C/C(=O)NC1=NCCS1`, the activity change, negative = cytotoxicity was 25% (inactive).

Turning to `CC(C)c1ccc(/C=C\C(=O)NC2=NCCS2)cc1`, the activity change, negative = cytotoxicity was -12.1% (inactive).

With `COc1cc(C(C)C)ccc1/C=C/C(=O)NC1=NCCS1`, the activity change, negative = cytotoxicity is 10.3% (inactive).

In the case of `Cc1csc(NC(=O)c2cccc(CNc3ccccn3)c2)n1`, the activity change, negative = cytotoxicity is -7.38% (inactive).

`O=C(COc1ccc(Cl)cc1Cl)NC1=NCCS1`: the activity change, negative = cytotoxicity was -6.79% (inactive).

On to `CC(C)c1ccc(C#CC(=O)NC2=NCCS2)cc1`, for which the activity change, negative = cytotoxicity is 6.05% (inactive).

On to `Cc1csc(NC(=O)c2ccc(COc3ncccc3F)o2)n1`, for which the activity change, negative = cytotoxicity was -4.8% (inactive).

Turning to `Cc1csc(NC(=O)c2ccc(CNc3ncccc3F)o2)n1`, the activity change, negative = cytotoxicity is 3.58% (inactive).

For `Cc1csc(NC(=O)c2ccc(COc3cccnc3)o2)n1`, the activity change, negative = cytotoxicity was 17.4% (inactive).

Regarding `CC(C)c1ccc(/C=C/C(=O)N2CC(F)(F)C2)cc1`, the activity change, negative = cytotoxicity is 11.1% (inactive).

`CCc1ccc(/C=C/C(=O)NC2=NCCS2)cn1`: the activity change, negative = cytotoxicity was -2.79% (inactive).

Take `O=C(c1ccc(COc2ccccc2)o1)n1ccc(-c2ccc[nH]2)n1`: the activity change, negative = cytotoxicity is 10.5% (inactive).

On to `O=C(COc1ccc(Cl)cc1Cl)n1ccc(-c2ccc[nH]2)n1`, for which the activity change, negative = cytotoxicity was 27.2% (inactive).

Take `O=C(COc1ccc(Cl)cc1Cl)Nc1nccs1`: the activity change, negative = cytotoxicity is 0.602% (inactive).

As for `CN(C)C(=N)N=C(N)N`, the activity change, negative = cytotoxicity is 15.9% (inactive).

Consider `Cc1cccc(/C=C/C(=O)NC2=NCCS2)c1`, for which the activity change, negative = cytotoxicity is 23.8% (inactive).

As for `Cc1ccnc(NCc2ccc(C(=O)Nc3nc(C)cs3)o2)c1`, the activity change, negative = cytotoxicity is -1.56% (inactive).

In the case of `O=C(COc1c(Cl)cc(Cl)cc1Cl)N/N=C/c1ccc[nH]1`, the activity change, negative = cytotoxicity is 17.5% (inactive).

With `O=C(O)COc1ccc(Cl)cc1Cl`, the activity change, negative = cytotoxicity is -6.56% (inactive).

Another experiment concerns HMLE_sh_eGFP viability, CellTiter-Glo luminescence, 72 h. The experiment is described as above.
Details: not given
Put shortly:
as §1
For `Cc1csc(NC(=O)c2ccc(COc3cccc(OC(F)(F)F)c3)o2)n1`, the AC50 (as a rule, the midpoint of the concentration-response curve, whichever way the signal moves) was 3.01 µM.

On to `Cc1cccc(NCc2cccc(C(=O)Nc3nc(C)cs3)c2)n1`, for which the half-maximal activity concentration (AC50) is 25 µM.

For the compound `Cc1csc(NC(=O)c2cccc(COc3ccccc3F)c2)n1`, the AC50 is 12.4 µM.

As for `Cc1csc(NC(=O)c2cccc(COc3cccc(F)c3)c2)n1`, the AC50 was 2.2 µM.

As for `COc1cccc2c1C(=O)c1c(O)c3c(c(O)c1C2=O)C[C@@](O)(C(=O)CO)C[C@@H]3OC1C[C@H](N)[C@H](O)[C@H](C)O1` (some centres not stated), the AC50 was 0.068 µM.

As for `CC(C)c1ccc(/C=C/C(=O)n2ccc(-c3ccc[nH]3)n2)cc1`, the concentration at half-maximal activity (AC50) was 10.7 µM.

Take `Cc1csc(NC(=O)c2cccc(COc3cccc(Cl)c3)c2)n1`: the AC50 was 3.87 µM.

Consider `Cc1cccc(NCc2ccc(C(=O)Nc3nc(C)cs3)o2)n1`, for which the AC50 was 21.9 µM.

Take `Cc1cccc(OCc2cccc(C(=O)Nc3nc(C)cs3)c2)c1`: the AC50 was 11.9 µM.
